Test results reported in ChEMBL document CHEMBL1123453, “Quinazoline antifolates inhibiting thymidylate synthase: benzoyl ring modifications” (J Med Chem, 1986).

Experiments:
[1] = target: T1, Thymidylate synthase (Mus musculus, UniProt P07607); experiment: In vitro inhibition of L1210 thymidylate synthase
In short: (§1)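 Thymidylate synthase purified from L1210 cells; IC50 determined, with CB3717 assayed as the reference control alongside each compound.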

[2] = target: T2, Dihydrofolate reductase (Mus musculus, UniProt P00375); experiment: The compound was evaluated in vitro for inhibition of purified L1210 dihydrofolate reductase
T2 sequence (P00375 whole entry): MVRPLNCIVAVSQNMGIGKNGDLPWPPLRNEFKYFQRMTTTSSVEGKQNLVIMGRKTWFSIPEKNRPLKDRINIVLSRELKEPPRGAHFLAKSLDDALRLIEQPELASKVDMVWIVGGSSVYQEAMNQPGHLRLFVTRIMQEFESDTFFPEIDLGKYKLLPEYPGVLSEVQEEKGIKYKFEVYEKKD

[3] = target: T1, Thymidylate synthase; experiment: In vitro inhibition of L1210 thymidylate synthase with CB3717 as control; in short: as §1
[4] = system: L1210; experiment: The compound was evaluated for the inhibition of growth of L1210 cells in culture; type: functional, cell-based; details: Mus musculus
In short: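 L1210 cells grown in culture; growth inhibition reported as the ID50 in μM.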

T1 sequence (P07607 whole entry): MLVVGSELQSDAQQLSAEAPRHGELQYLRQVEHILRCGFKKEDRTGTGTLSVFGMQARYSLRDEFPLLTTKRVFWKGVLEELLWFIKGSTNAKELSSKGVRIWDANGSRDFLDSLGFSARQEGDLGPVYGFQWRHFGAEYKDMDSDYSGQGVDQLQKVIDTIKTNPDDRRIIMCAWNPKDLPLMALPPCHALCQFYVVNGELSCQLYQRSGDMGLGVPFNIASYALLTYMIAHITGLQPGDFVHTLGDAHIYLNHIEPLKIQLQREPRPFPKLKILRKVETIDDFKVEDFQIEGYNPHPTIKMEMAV

| SMILES | IC50 [1] [µM] | IC50 [2] [µM] | IC50 [3] [µM] | IC50 [4] [µM] |
| --- | --- | --- | --- | --- |
| C#CCN(Cc1ccc2nc(N)nc(O)c2c1)c1ccc(C(=O)NC(CCC(=O)O)C(=O)O)c(C)c1 (configuration not stated) | 0.4 | 25 | 0.019 | 24 |
| C#CCN(Cc1ccc2[nH]c(N)nc(=O)c2c1)c1ccc(C(=O)NC(CCC(=O)O)C(=O)O)cc1 (configuration not stated) | – | – | – | 7 |

More lines, now with the values ahead:

| IC50 [1] [µM] | IC50 [2] [µM] | IC50 [3] [µM] | IC50 [4] [µM] | SMILES |
| --- | --- | --- | --- | --- |
| 5 | 3 | 0.0144 | 72 | C#CCN(Cc1ccc2nc(N)nc(O)c2c1)c1ccc(C(=O)NC(CCC(=O)O)C(=O)O)cc1Cl (configuration not stated) |
| > 5 | 3 | 0.0144 | 37 | C#CCN(Cc1ccc2nc(N)nc(O)c2c1)c1c(Cl)cc(C(=O)NC(CCC(=O)O)C(=O)O)cc1Cl (configuration not stated) |
| 0.03 | 11 | 0.014 | 12 | C#CCN(Cc1ccc2nc(N)nc(O)c2c1)c1ccc(C(=O)NC(CCC(=O)O)C(=O)O)c(Cl)c1 (configuration not stated) |
